Results on 11 compounds are retold here after ChEMBL document CHEMBL1129321, “Discovery of an orally active non-peptide fibrinogen receptor antagonist” (J Med Chem, 1996).

The species entered for one data set is Canis familiaris. The experiment in a line: Inhibitory activity against dog platelet aggregation in GFP. Type of data set: functional, organism-based. The following applies: Canis lupus familiaris.
For data set [1], the species on record is Homo sapiens. The experiment in a line: Inhibitory activity against platelet rich plasma. It is filed as functional, organism-based.
In data set [2] the target is T1, Integrin alpha-IIb/beta-3 (Homo sapiens, UniProt P05106+P08514). Description: Inhibition of [125I]fibrinogen binding to ADP-activated human gel filtered platelets.
T1 sequence (P05106 27-788 limits assumed): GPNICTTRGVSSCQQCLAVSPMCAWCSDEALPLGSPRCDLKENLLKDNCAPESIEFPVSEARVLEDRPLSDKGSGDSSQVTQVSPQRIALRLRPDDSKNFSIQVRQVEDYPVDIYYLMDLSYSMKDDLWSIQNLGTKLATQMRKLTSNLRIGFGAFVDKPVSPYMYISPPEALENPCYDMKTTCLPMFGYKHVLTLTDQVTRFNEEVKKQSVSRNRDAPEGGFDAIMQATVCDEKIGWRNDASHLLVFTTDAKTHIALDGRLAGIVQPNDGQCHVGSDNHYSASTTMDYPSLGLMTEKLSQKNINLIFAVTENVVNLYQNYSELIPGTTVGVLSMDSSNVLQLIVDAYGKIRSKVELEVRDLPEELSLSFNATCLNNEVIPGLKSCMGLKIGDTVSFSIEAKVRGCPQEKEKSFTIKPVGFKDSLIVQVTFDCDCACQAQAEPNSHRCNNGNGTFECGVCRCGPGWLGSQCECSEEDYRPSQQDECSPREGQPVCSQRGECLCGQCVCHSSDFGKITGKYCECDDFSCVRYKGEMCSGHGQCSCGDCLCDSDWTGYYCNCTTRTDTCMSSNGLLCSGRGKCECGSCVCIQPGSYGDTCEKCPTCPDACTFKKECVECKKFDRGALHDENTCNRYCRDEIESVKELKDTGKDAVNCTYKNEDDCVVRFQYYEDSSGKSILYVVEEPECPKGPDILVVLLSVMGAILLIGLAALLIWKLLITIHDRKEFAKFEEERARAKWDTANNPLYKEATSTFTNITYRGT
T1 sequence (P08514 32-887 limits assumed): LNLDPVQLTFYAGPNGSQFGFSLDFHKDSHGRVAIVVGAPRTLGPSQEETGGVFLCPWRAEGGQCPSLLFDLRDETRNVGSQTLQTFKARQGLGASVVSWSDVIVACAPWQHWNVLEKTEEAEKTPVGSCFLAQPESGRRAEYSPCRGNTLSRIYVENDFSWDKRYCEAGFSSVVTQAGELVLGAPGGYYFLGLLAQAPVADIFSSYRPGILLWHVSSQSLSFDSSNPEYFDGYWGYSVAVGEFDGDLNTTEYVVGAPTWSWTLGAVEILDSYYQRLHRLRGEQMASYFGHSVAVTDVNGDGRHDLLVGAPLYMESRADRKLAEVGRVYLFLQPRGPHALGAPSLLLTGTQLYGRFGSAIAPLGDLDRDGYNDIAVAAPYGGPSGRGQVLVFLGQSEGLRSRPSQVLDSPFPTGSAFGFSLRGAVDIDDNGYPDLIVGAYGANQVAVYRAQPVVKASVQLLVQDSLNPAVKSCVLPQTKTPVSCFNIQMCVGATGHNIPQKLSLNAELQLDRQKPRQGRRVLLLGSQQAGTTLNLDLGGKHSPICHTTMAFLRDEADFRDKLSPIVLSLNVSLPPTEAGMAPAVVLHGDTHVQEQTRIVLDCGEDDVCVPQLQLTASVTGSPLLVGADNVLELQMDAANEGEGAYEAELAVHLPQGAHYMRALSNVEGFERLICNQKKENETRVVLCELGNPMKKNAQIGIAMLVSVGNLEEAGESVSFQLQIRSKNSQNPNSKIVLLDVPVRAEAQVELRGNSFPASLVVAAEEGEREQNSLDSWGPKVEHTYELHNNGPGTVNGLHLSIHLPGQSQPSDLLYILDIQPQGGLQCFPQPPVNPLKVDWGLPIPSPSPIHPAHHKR
T1 sequence (P08514 891-1039 limits assumed): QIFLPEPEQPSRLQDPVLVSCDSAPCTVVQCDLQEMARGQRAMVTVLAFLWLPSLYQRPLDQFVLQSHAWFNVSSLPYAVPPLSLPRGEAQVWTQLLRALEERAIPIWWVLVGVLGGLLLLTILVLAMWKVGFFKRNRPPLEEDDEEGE
Data set [3] is filed under the species Homo sapiens. The experiment in a line: Inhibitory activity against aggregation of human platelets. Type of data set: functional, organism-based. In a few lines:
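Human platelets were gel-filtered from PRP on Sepharose 2B and used at 3 × 10⁸ platelets/mL with 1 mg/mL fibrinogen. Compounds were added at 37 °C 2 min before activation with 10 µM ADP, with stirring at 1000 rpm at 37 °C. Aggregation was read as the maximal increase in light transmittance. IC50 is the mean over GFP from two to six donors.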

A short description of data set [4]: Oral bioavailability in dog. It is filed as ADME, organism-based, Canis lupus familiaris. To be noted: in vivo. In a few lines:
(§1)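 Conscious dogs received compound intravenously and orally, and blood was sampled over time for plasma. Active plasma equivalents were measured by bioassay as inhibition of ¹²⁵I-fibrinogen binding to isolated, immobilized GPIIb/IIIa. Kinetic data points are means from four dogs.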

The target in data set [5] is T1, Integrin alpha-IIb/beta-3. Description: Inhibition of [125I]fibrinogen binding to isolated GPIIb/IIIa. Type of data set: protein-complex assay.
A short description of data set [6]: Half life from dog blood after oral administration at a dose of 3 mg/kg Expt-1. On the set-up: dose 3 mg/kg, route oral. It is filed as ADME, organism-based, Canis lupus familiaris. A digest of the protocol: as §1
Data set [7] is described as follows: Half life from dog blood after oral administration at a dose of 3 mg/kg Expt-2. It is filed as ADME, organism-based, Canis lupus familiaris. On the set-up: dose 3 mg/kg, route oral. A digest of the protocol:
as §1

Data set [8] is described as follows: Half life from dog blood after intravenous administration at a dose of 0.3 mg/kg Expt-1. It is filed as ADME, organism-based, Canis lupus familiaris. On the set-up: dose 0.3 mg/kg, route intravenous. In a few lines: as §1
Data set [9] can be described thus: Half life from dog blood after intravenous administration at a dose of 0.3 mg/kg Expt-2. It is filed as ADME, organism-based, Canis lupus familiaris. On the set-up: dose 0.3 mg/kg, route intravenous. A digest of the protocol: as §1

In the case of `C[C@@]1(c2ccc(C(=N)N)cc2)NC(=O)N(CC(=O)N[C@@H](CC(=O)O)c2ccccc2)C1=O`, the values for the IC50 in the data set filed under Canis familiaris, in the data set filed under Homo sapiens [1] and in the data set filed under Homo sapiens [3] were 100 nM, 100 nM and 20 nM, respectively. Moreover, the results for the Ki in [2] and in data set [5] were 9 nM and 0.17 nM, respectively. In addition, the bioavailability (as a rule, the share of a dose that reaches the circulation, judged against a reference dose that is usually intravenous) in data set [4] was determined as 10%. Turning to `C[C@]1(c2ccc(C(=N)N)cc2)NC(=O)N(CC(=O)N[C@H](CC(=O)O)c2ccccc2)C1=O`, in the data set filed under Homo sapiens [3], half-maximal inhibition (IC50) required 5000 nM. As to `CC1(c2ccc(C(=N)N)cc2)NC(=O)N(CC(=O)NC(CC(=O)O)c2cccnc2)C1=O` (stereo unspecified), it took 100 nM to reach half-maximal inhibition in the data set listed under Homo sapiens [3] (IC50).

`C[C@@]1(c2ccc(C(=N)N)cc2)NC(=O)N(CC(=O)N[C@H](CC(=O)O)c2ccccc2)C1=O`: in the data set listed under Homo sapiens [3], inhibition was half-maximal at 50000 nM (IC50).

For the compound `C[C@]1(c2ccc(C(=N)N)cc2)NC(=O)N(CC(=O)N[C@@H](CC(=O)O)c2ccccc2)C1=O`, in the data set listed under Homo sapiens [3], the IC50 (as a rule, the concentration that inhibits the measured activity by half) worked out at 6000 nM. With `CC1(c2ccc(C(=N)N)cc2)NC(=O)N(CC(=O)NC(CC(=O)O)c2ccc3c(c2)OCO3)C1=O` (stereo unspecified), the IC50 in the data set listed under Homo sapiens [3] turned out to be 80 nM.

`CC1(c2ccc(C(=N)N)cc2)NC(=O)N(CC(=O)NC(CC(=O)O)c2cccc3ccccc23)C1=O` (stereo unspecified) registered a half-maximal inhibitory concentration (IC50) in the data set listed under Homo sapiens [3] of 300 nM. Compound `CC1(c2ccc(C(=N)N)cc2)NC(=O)N(CC(=O)NC(CC(=O)O)c2ccccc2)C1=O` (stereo unspecified) displayed an IC50 in the data set filed under Homo sapiens [3] of 200 nM. This compound yielded a bioavailability in data set [4] of 5%.

On to `CCOC(=O)C[C@H](NC(=O)CN1C(=O)N[C@@](C)(c2ccc(C(=N)N)cc2)C1=O)c1ccccc1` [CARAFIBAN], for which the half-life (usually the time in which the quantity being followed falls by half) was 7.9 h in data set [6], 9.9 h in [7], 1.4 h in data set [8] and 0.8 h in [9]. The compound also yielded a bioavailability in data set [4] of 42%. Turning to `N=C(N)NCCC[C@@H]1NC(=O)N(CC(=O)N[C@@H](CC(=O)O)C(=O)N[C@H](C(=O)O)c2ccccc2)C1=O`, the concentration for half-maximal inhibition (IC50) in the data set listed under Homo sapiens [3] was 900 nM. This counts as sub-micromolar. In the case of `N=C(N)NCCC[C@@H]1NC(=O)N(CC(=O)N[C@@H](CC(=O)O)C(=O)N[C@@H](CO)C(=O)O)C1=O`, half-maximal inhibition in the data set listed under Homo sapiens [3] (IC50) required 10000 nM.
